Measurements collected from several papers.
Target: Dual specificity protein kinase CLK1 (CLK1, Homo sapiens, UniProt P49759)

`Cc1ccc(NC(=O)c2ccc(C)c(C(F)(F)F)c2)cc1C#Cc1nn(C2CCC(O)CC2)c2ncnc(N)c12` (stereo not shown) gave a remaining signal of 64% (cell-free assay; 10 µM).
`Cc1cc(NC(=O)c2cccc3cc(-c4cccc5[nH]nc(N)c45)ccc23)ccc1F` gave an activity vs control of 97% (enzyme activity; inhibitor; 0.1 µM).
The inhibition of `COc1cc(-c2cc(-c3ccc(N4CCNCC4)cc3)cnc2C)cc(OC)c1OC` is reported as 1% (enzyme activity; inhibitor; 0.1 µM).
With `CNC(=O)c1ccc(Nc2ncc(C(F)(F)F)c(NCc3nccnc3N(C)S(C)(=O)=O)n2)cc1` the remaining binding was 23% (cell-free assay; competition with immobilised ligand; 0.1 µM).
The remaining signal of `O=C1NC(=O)c2cc(Nc3ccc(F)cc3)c(Nc3ccc(F)cc3)cc21` is reported as 102% (cell-free assay; 0.5 µM).
The remaining activity of `CC(C)(C)c1nc(-c2cccc(NS(=O)(=O)c3c(F)cccc3F)c2F)c(-c2ccnc(N)n2)s1` is reported as 89% (enzyme activity; inhibitor; radiometric; 1 µM).
For `CNC(=O)Nc1ccc2c(c1)CC[C@@]21OC(=O)N(CC(=O)N(Cc2ccc(F)cc2)[C@@H](C)C(F)(F)F)C1=O`, the remaining binding was 69% (cell-free assay; competition with immobilised ligand; 1 µM).
The remaining activity of `O=C(Nc1cnn(-c2csc(C(=O)NC3COC3)c2)c1)Nc1ccccc1Cl` is reported as 81% (enzyme activity; inhibitor; 5 µM).
For `Cn1cnc(Br)c1C1=CN(c2ncnc3[nH]cnc23)CCS1`, the inhibition was 96.1% (enzyme activity; inhibitor; radiometric; 2 µM).
`CCc1ccccc1C(=O)Nc1n[nH]c2c(C)c(F)c(C3C(C#N)=C(C)N(C)C(C)=C3C#N)cc12` has a remaining binding of 84% (cell-free assay; competition with immobilised ligand; 1 µM).
The remaining signal of `C[S+]([O-])c1ccc(-c2nc(-c3ccncc3)c(-c3ccc(F)cc3)[nH]2)cc1` (stereo not shown) is reported as 101% (cell-free assay; 0.5 µM).
`CC(C)(O)[C@H]1CC[C@H](Nc2ccc3ncc(-c4cccc(C(F)(F)F)c4)n3n2)CC1` has a remaining activity of 8.45% (enzyme activity; inhibitor; 1 µM).
For `c1nc2c(Nc3ccc4c(c3)OCCO4)nc(Nc3ccc4c(c3)OCCO4)nc2[nH]1`, the activity vs control was 2.2% (enzyme activity; inhibitor; 10 µM).
`COc1cc2ncnc(Nc3ccc(Oc4ccccc4)c(C)c3C)c2cc1OC` has an inhibition of 3% (enzyme activity; inhibitor; 1 µM).
`Cc1nc(Cc2cccc(C(F)(F)F)c2)sc1-c1ccc(C(N)=O)nc1` gave a remaining binding of 83% (cell-free assay; competition with immobilised ligand; 1 µM).
`Oc1cccc(-c2nc(N3CCOCC3)c3oc4ncccc4c3n2)c1` gave a remaining signal of 85.2% (cell-free assay; 0.5 µM).
With `O=C(N1CCS(=O)(=O)CC1)N1C[C@H](c2ccc(OC(F)(F)F)cc2)C[C@H](c2nc(C3CC3)no2)C1` the remaining binding was 98% (cell-free assay; competition with immobilised ligand; 1 µM).
With `COc1cc2nccc(Oc3ccc(NC(=O)Nc4ccc(F)cc4F)c(F)c3)c2cc1OC` the ΔTm was 5 to 10 °C (thermal stability; DSF; 10 µM).
With `CNCc1ccccc1-c1csc([C@@H](C)Nc2nc(C)nc3cc(OC)c(OC)cc23)c1` the remaining binding was 98% (cell-free assay; competition with immobilised ligand; 1 µM).
`CC/C(=N\NC(=O)NCc1cccc(O)c1)c1ccc(O)c(C)c1O` has an inhibition of 0.7% (enzyme activity; inhibitor; 0.1 µM).
With `Cc1cc(-n2nc(Cc3cc(F)cc(C(F)(F)F)c3)nc2C)ccc1C(N)=O` the remaining binding was 86% (cell-free assay; competition with immobilised ligand; 1 µM).
`N#CCCc1ccc2c(c1)-c1[nH]c3ccc([N+](=O)[O-])cc3c1CC(=O)N2` has a remaining signal of 99.6% (cell-free assay; 0.5 µM).
